These results are taken from ChEMBL document CHEMBL3244055, “Synthesis of mono- and bifunctional alpha-methylene lactone systems as potential tumor inhibitors” (1977).

The subject of assay [1] is CCRF-CEM. The experiment in a line: Growth inhibition of human CCRF-CEM cells after 48 hrs by cell culture assay in presence of 1 x 10^-4 M L-cysteine. The assay is classed as functional. As to conditions: read-out: ID50 (the source's name).
The test system of assay [2] is CCRF-CEM. The experiment in a line: Growth inhibition of human CCRF-CEM cells after 48 hrs by cell culture assay. The assay is classed as functional. As to conditions: read-out: ID50 (the source's name). In short, it runs like this: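 CCRF-CEM human lymphoblastic leukemia cells, which lack cystathionase and need exogenous L-cysteine, grown in culture with test lactone; growth inhibition expressed as ID50 (M).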

For assay [3], the system named is CCRF-SLT. The experiment in a line: Growth inhibition of human CCRF-SLT cells in presence of cystathionine. It is filed as functional, cell-based. In short, it runs like this: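 Cystathionase-containing CCRF-SLT cell line, able to grow on cystathionine, cultured with test lactone in medium supplemented with cystathionine and, in parallel, without it; growth inhibition compared between the two media.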

Active and inactive are the calls of the source. The rule behind the calls is not given here.

With `C=C[C@]12CC[C@H]3C(=C)C(=O)O[C@@H]3[C@H]1C(=C)C(=O)OC2`, the IC50 in assay [1] is 34 nM. For `C=C[C@]12CCCC[C@H]1C(=C)C(=O)OC2` (relative stereo), the IC50 in assay [2] came out at 0.68 µM.

Turning to `C=C(C(=O)OC)[C@H]1CCC[C@H]2C(=C)C(=O)O[C@H]12` (relative stereo), the IC50 in assay [2] is 2.1 µM. As to `C=C1C(=O)O[C@@H]2CCC[C@@H](O)[C@H]12` (relative stereo), the IC50 in assay [2] is 15 µM. In assay [3], the “growth inhibition (GI)” value was “Active”. The corresponding values for `C=C1C(=O)O[C@H]2CCC[C@@H]1C2` (relative stereo) are 16 µM and “Active”. For the molecule `C=C1C(=O)O[C@@H]2CC[C@@H](O)[C@H]12` (relative stereo), the IC50 in assay [2] was 2.7 µM.

`C=C[C@@]12COC(=O)C(=C)[C@@H]1[C@H]1OC(=O)C(=C)[C@@H]1[C@@H](O)C2` [VERNOLEPIN]: the IC50 in assay [1] stood at 430 nM.

For the molecule `C=C1C(=O)OC(C)(C)C1C` (stereo not drawn), the IC50 in assay [2] amounted to 21 µM. Also, in assay [3], the “growth inhibition (GI)” value was “Active”. For the molecule `C=C1C(=O)OC[C@@]2(CC)CC[C@H]3C(=C)C(=O)O[C@@H]3[C@@H]12`, in assay [1], the IC50 came to 34 nM. For the molecule `C=C1C(=O)OC[C@H]2[C@H]3CC[C@@H](C3)[C@@H]12`, the IC50 in assay [2] is 7 µM.
